Most compounds without a hit are left out; they make up all but 2.5% or so of the library.
Beta2AR agonist – activates human beta-2 adrenergic receptor causing internalization; Am2.2-beta2AR cells, FAP receptor internalization, flow cytometry; response, % (no concentration beside the values); AID 504454; hit rate 0.43% among 340,000;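 active = response above a set limit, near 3 SD of response in nonfluorescent compounds, cut at about 42% in these data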
Target sequence (P07550 whole entry, looked up): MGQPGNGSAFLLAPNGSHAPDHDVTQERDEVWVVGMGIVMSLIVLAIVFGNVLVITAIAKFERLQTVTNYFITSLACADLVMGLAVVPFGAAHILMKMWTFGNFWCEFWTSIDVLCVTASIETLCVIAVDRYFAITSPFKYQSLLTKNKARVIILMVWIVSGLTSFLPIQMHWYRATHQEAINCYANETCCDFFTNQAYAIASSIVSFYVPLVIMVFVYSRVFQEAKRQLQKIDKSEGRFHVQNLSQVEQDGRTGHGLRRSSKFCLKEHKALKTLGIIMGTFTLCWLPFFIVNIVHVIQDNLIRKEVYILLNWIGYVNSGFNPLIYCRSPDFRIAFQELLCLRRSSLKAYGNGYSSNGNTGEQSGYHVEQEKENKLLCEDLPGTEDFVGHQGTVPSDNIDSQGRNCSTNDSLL
ABHD5-PLIN5 inh – ABHD5-PLIN5 protein interaction inhibition. hit rate 0.78% among 360,000. Split G. princeps luciferase complementation, luminescence, 4 h. inhibition, % at 4 µM;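 active = inhibition above the mean inhibition across every tested compound plus 3 SD, cut at about 22% in these data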;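 also: 0% = DMSO only wells and the 100% control is not disclosed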
SENP1 inh – blocks the human SENP1 SUMO protease catalytic domain; Q9P0U3; inhibition, % at 10 µM; recombinant SENP1 catalytic domain, CyPet-SUMO1-YPet FRET cleavage; hit rate 0.21% among 360,000; AID 624204;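 active = inhibition at least 30% at 10 µM, raw YFP signal under a set limit, fluorescence ratio 0.5 to 1.5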;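 also: 0% = enzyme with DMSO and 100% = no enzyme wells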
Target sequence (Q9P0U3 419-644 limits assumed): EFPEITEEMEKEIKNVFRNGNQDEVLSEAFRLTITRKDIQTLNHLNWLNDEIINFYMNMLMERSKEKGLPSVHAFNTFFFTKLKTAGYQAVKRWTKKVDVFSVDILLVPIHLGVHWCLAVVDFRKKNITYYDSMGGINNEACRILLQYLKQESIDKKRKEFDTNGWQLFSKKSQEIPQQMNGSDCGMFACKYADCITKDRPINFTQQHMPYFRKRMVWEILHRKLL
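Test system: human SENP1 catalytic domain; medium: Tris pH 8 buffer plus EDTA, NaCl, BME, BSA, NP40, catalase; incubation: 50 min reaction at room temperature; technique: FRET, CFP and YFP emission; controls: no-enzyme low control and enzyme-plus-DMSO high control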
GRK2 inh – blocks RNA aptamer binding to human GRK2 | P25098 | bead flow cytometry, FAM-aptamer displacement from GRK2 | inhibition of aptamer binding, % at 10 µM | hit rate 0.59% among 330,000 | AID 488847;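 active = inhibition of aptamer binding above 40%, roughly 3 SD of noise, on plates passing a quality check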;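 also: median bead fluorescence of bound FAM aptamer so fluorescent compounds give negative values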
NadD block – NadD (S. aureus) enzyme inhibition; purified NadD enzyme, colorimetric absorbance read-out; inhibition, % at 20 µM; hit rate 0.78% among 360,000; in the data active = inhibition above about 26%
GRK2 inh confirm – human GRK2 inhibition confirmation, cherry pick 1 | shares compounds with GRK2 inh | bead-bound GRK2, FAM-aptamer displacement, flow cytometry | aptamer displacement, % at 10 µM | hit rate 4% among 2,000;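 active = aptamer displacement above 40%, near three times the noise of non-fluorescent compounds, on plates passing quality checks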;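 also: negative values mostly reflect intrinsic compound fluorescence rather than true enhancement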
FAM quench CP1 – quenches fluorescent RNA aptamer, GRK2 hit artifact. shares compounds with GRK2 inh. Carboxyfluorescein RNA aptamer on beads, flow cytometry quenching; active compounds read low. fluorescence response (% of DMSO), % at 10 µM. 2,000 tested, under 10 active;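 active = compounds that quench the bead-bound fluorescent RNA probe, cutting fluorescence to under half of the solvent control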;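 also: counterscreen run without GRK2 so only probe quenching by compound is measured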
GRK2 confirm 2 – confirmation of human GRK2 inhibitors binding RNA aptamer site; shares compounds with GRK2 inh; 360 tested, under 10 active; inhibition of aptamer binding, % at 10 µM; AID 504782; bead-bound GRK2, FAM-aptamer displacement, flow cytometry;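 active = inhibition of aptamer binding above 40%, about triple the noise seen with nonglowing compounds, on plates passing quality control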;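 also: negative values mostly come from compounds that fluoresce themselves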
FAM quench SP – aptamer fluorescence quenching in GRK2 counter-screen; shares compounds with GRK2 inh; carboxyfluorescein RNA aptamer beads, flow cytometry quenching; active compounds read low; fluorescence response vs DMSO, % at 10 µM; 360 tested, under 10 active; AID 588494;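 active = response vs DMSO under 50%, meaning signal dropped by over half, treated as fluorescence quencher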;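 also: labelled aptamer on streptavidin beads without GRK2 as a quench counter-screen; 100% = bead fluorescence of DMSO wells and lower means quenching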
The depositor's hits bear a star; · = no result shown.

SMILES	Beta2AR agonist	ABHD5-PLIN5 inh	SENP1 inh	GRK2 inh	NadD block	GRK2 inh confirm	FAM quench CP1	others
CN(Cc1ccc(Cl)cc1)C(=O)COC(=O)c1ccc(-c2ccc(O)cc2)cc1	0	9	1	0	11	·	·
CC1(C)Cc2ccccc2-c2nnc(-c3cccnc3)n21	9	3	0	100*	-2	·	·	GRK2 confirm 2=-8;FAM quench SP=97
O=C(O)C[C@H]1c2cc(F)ccc2S(=O)(=O)N1C1CCCC1	-5	2	1	44*	-10	-2	98
Cn1c(=O)n(CCc2ccccc2)c2ccccc21	-11	0	0	51*	-2	-1	100
O=CN1c2ccccc2CSc2ccccc21	2	7	14	74*	0	-4	100
CC(C)N1CCN(CCCc2ccccc2)CC1CCO (centres undefined)	-3	3	-2	0	-5	·	·
O=C(COC(=O)Cc1ccc(Cl)c(Cl)c1)NCc1ccco1	-4	-2	2	0	-6	-3	101
Cc1cc(C)c2c(c1)c1nnc(SCCN3CCCCC3)nc1n2C	-3	7	3	·	7	·	·
O=c1c(OC2OC(CO)C(O)C(O)C2O)c(-c2ccc(O)c(O)c2)oc2cc(O)cc(O)c12 (centres undefined)	16	7	23	·	-1	·	·
Cc1cc(C)c2c(c1)C1(OCCO1)C(=O)N2	-7	5	-2	18	0	1	103
CSc1ccc(S(=O)(=O)NCc2ccc(C)cc2)cc1	-11	-9	0	71*	-8	0	102
Fc1ccc(CNc2cnccn2)cc1	1	-1	-9	64*	-7	-1	100
CN(C)C1=NCCN1CCC1CCCCC1	-8	-6	1	3	1	·	·
CC(O)C(NS(=O)(=O)c1ccc(Cl)cc1)C(=O)OCCOc1ccc(F)cc1 (centres undefined)	·	3	5	·	0	·	·
COc1cc(C2N(c3ccccn3)C(=O)C3CCCN32)cc(OC)c1OC (centres undefined)	2	-3	2	59*	10	-2	99
O=C(CSc1cn(CCNC(=O)c2cccs2)c2ccccc12)NCC1CCCO1 (centres undefined)	13	-13	3	0	-1	·	·	GRK2 confirm 2=-1;FAM quench SP=101
N#Cc1cc(Oc2ccccc2)c(-n2nnc3ccccc32)cc1C#N	5	-4	-1	0	-4	·	·
CC(=O)N1CCN(Cc2nc3cc(NC(=O)c4ccccc4)ccc3n2C)CC1	0	0	0	0	-2	·	·
Cn1cc(S(=O)(=O)N2CCOCC2)cc1C(=O)NCc1ccccc1Cl	-7	5	1	0	0	2	99
COCCCN1C(=O)C(=O)/C(=C(/O)c2ccc(S(=O)(=O)N3CCCCC3)cc2)C1c1ccc(O)cc1 (centres undefined)	15	8	3	0	10	-4	95
CC[C@@H](C)[C@H](N)C(=O)NC[C@H]1O[C@@H](n2cnc3c(N)ncnc32)[C@H](O)[C@@H]1O	-2	10	0	5	1	·	·
CN(C)CCNc1c2c(nc3ccccc13)CCC2	13	-4	-2	0	2	·	·	GRK2 confirm 2=4;FAM quench SP=100
CN(C)c1ccc(NC(=O)CSc2nnc(-c3ccco3)c(-c3ccco3)n2)cc1	-13	-5	21	0	26	·	·
Cc1ccc(CNC(=O)COC(=O)Cc2ccc(-c3ccccc3)cc2)cc1	2	-10	3	0	-11	-3	99
O=C(O)c1ccc(N2C(=O)c3cccc4c(C(=O)O)ccc(c34)C2=O)cc1	-2	1	-10	70*	-14	30	107
SMILES	Beta2AR agonist	ABHD5-PLIN5 inh	SENP1 inh	GRK2 inh	NadD block	GRK2 inh confirm	FAM quench CP1	others
O=C(NCc1ccccc1CN1CCCC1)c1ccc(Cl)c(N2CCCC2=O)c1	-1	-10	-5	0	3	·	·
O=C(COc1ccccc1Cl)Nc1cnn(Cc2ccccc2)c1	0	-5	3	0	-5	·	·
Cc1c(C(=O)CN2CCCC(C)(C)C2)c2ccccc2n1C	-4	-7	-2	0	-3	·	·
CCN(CC)c1ccc(NC(=O)c2nc3nc(C)cc(C(F)F)n3n2)cc1	3	1	3	48*	-2	0	93
COc1ccc(CCn2c(C)cc(C(=O)CN3C(=O)C(=O)N(C4CCCC4)C3=O)c2C)cc1OC	9	-8	0	·	3	·	·
COc1cccc(NC(=O)C2CCOC2=O)c1 (centres undefined)	0	-2	2	4	-6	·	·
COc1ccc(C(=S)Nc2ccc(C)cc2)cc1	-17	-10	0	100*	0	-2	98
CCn1c(Cc2ccccc2)nnc1SCC(=O)c1c(N)n(C2CC2)c(=O)[nH]c1=O	-4	1	0	0	-3	·	·
COc1cccc(NC(=O)c2cccnn2)c1	-2	-12	1	41*	-2	0	98
Cn1c(NCc2ccccc2O)nc2ccccc21	0	-4	0	45*	-1	1	99
COc1cc(CN2CCNC(=O)C2CC(=O)NCCCC2CCCC2)cc(OC)c1 (centres undefined)	1	7	-13	0	-1	·	·
CC(Oc1ccccc1Cl)C(=O)N1CCOCC1 (centres undefined)	6	-5	1	43*	-7	·	·	GRK2 confirm 2=3;FAM quench SP=100
O=C(O)c1ccccc1NSc1ccccc1[N+](=O)[O-]	0	6	1	9	3	·	·
O=S(=O)(c1ccc(NC(=S)NCc2ccc(F)cc2)cc1)N1CCOCC1	-17	2	1	3	-4	·	·
COc1ccc(NC(=O)C(=O)N2N=C3CCCCC3C2(O)C(F)(F)F)cc1 (centres undefined)	0	-1	0	41*	4	·	·	GRK2 confirm 2=9;FAM quench SP=109
CN(CC(=O)Nc1cccc(F)c1)C(=O)c1ccc(N2C(=O)c3ccccc3C2=O)cc1	1	6	1	0	0	-5	104
COc1cc2oc3cc(C#Cc4ccc(N)cc4)ccc3c(=O)c2cc1OC	7	4	-26	70*	9	3	98
Cc1ccc(C(=O)Nc2cccc(Oc3ccccc3)c2)o1	-9	0	-3	0	-3	·	·

Screening data as filed in PubChem.
